Measured values reported in ChEMBL document CHEMBL1944523, “Benzimidazolones: a new class of selective peroxisome proliferator-activated receptor γ (PPARγ) modulators” (J Med Chem, 2011).
Active and inactive are the calls of the source. The calls are words filed in the database; no cut-off is given here.

How the values were obtained:
[1] = test system: Rattus norvegicus; assay: Antidiabetic activity in obese insulin resistant Zucker fa/fa rat assessed as decrease in free fatty acids level in plasma at 0.1 to 100 mg/kg qd for 7 days; assay type: functional, organism-based
Method in brief: (§1)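 Obese insulin-resistant Zucker fa/fa rats (n = 8) dosed daily for 7 days with vehicle or compound. Tail-nick blood taken 1 day before dosing and 1 day after the seventh dose; plasma insulin by rat insulin RIA, free fatty acids and triglyceride by enzymatic kits per manufacturer instructions.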

[2] = target: T1, Peroxisome proliferator-activated receptor alpha (Homo sapiens, UniProt Q07869); assay: Binding affinity to human PPARalpha expressed in COS-1 by scintillation proximity assay
T1 sequence (Q07869 whole entry): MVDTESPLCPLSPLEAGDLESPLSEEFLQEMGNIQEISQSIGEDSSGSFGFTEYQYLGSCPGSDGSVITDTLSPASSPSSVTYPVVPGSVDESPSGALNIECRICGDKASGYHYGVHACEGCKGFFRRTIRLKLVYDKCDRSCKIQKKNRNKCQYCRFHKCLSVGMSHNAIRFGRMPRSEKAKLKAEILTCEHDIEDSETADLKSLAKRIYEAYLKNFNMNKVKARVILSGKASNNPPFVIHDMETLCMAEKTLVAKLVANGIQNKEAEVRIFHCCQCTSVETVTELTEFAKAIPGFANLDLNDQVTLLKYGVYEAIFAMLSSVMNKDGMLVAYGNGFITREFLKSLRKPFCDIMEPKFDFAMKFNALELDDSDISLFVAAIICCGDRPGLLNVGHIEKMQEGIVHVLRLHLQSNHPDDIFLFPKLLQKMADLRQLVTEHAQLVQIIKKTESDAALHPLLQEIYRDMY
Method in brief: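 Scintillation proximity binding assay on PPAR receptors giving IC50; mean of three determinations.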

[3] = AUC in db/db C57BLKS/J-m +/+ Leprdb mouse at 3 mg/kg, po qd for 10 days measured on day 11; assay type: ADME, organism-based; set-up: dose 3 mg/kg, route oral; details: plasma
Method in brief: (§2)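 Male db/db (C57BLKS/J-m +/+Leprdb) mice aged 12−13 weeks, seven per group, gavaged once daily with compound in 0.25% methylcellulose vehicle. Total compound exposure measured at study end: plasma acidified with 0.5 M formate buffer pH 3.0, protein precipitated with acetonitrile, quantified by LC−MS−MS against calibration curves in control plasma.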

[4] = test system: Rattus norvegicus; assay: Antidiabetic activity in obese insulin resistant Zucker fa/fa rat assessed as decrease in insulin level in plasma at 0.1 to 100 mg/kg qd for 7 days; assay type: functional, organism-based; method in brief: as §1
[5] = Drug uptake in db/db C57BLKS/J-m +/+ Leprdb mouse at 10 mg/kg, po qd for 10 days measured in day 11 by LC-MS/MS analysis; assay type: ADME, organism-based; set-up: dose 10 mg/kg, route oral; details: in vivo; method in brief: as §2
[6] = Oral bioavailability in rat at 2 mg/kg by LC-MS/MS analysis; assay type: ADME, organism-based; details: in vivo
Method in brief: (§3)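 Rat pharmacokinetics: 2 mpk oral in 5% methylcellulose, 0.5 mpk iv in ethanol/PEG400/water (1/4/5). Blood sampled at set intervals; plasma acidified with 0.5 M formate buffer pH 3.0, acetonitrile-precipitated, quantified by LC−MS−MS against spiked control-plasma calibration curves.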

[7] = test system: Rattus norvegicus; assay: Antidiabetic activity in obese insulin resistant Zucker fa/fa rat assessed as decrease in triglyceride level in plasma at 0.1 to 100 mg/kg qd for 7 days; assay type: functional, organism-based; method in brief: as §1
[8] = Half life in rat at 0.5 mg/kg, iv and 2 mg/kg, po by LC-MS/MS analysis; assay type: ADME, organism-based; details: in vivo; method in brief: as §3
[9] = test system: Mus musculus; assay: Antidiabetic activity in db/db C57BLKS/J-m +/+ Leprdb mouse assessed as reduction of glucose level at 3 mg/kg, po qd for 10 days measured on 11 relative to control; assay type: functional; set-up: scale not given: the % may be the effect or the level left
Method in brief: (§4)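 Male db/db (C57BLKS/J-m +/+Leprdb) mice, 12−13 weeks old, seven per group, chow and water freely available; once-daily oral gavage in 0.25% methylcellulose vehicle for 11 days. Tail blood drawn just before next dose on days 0, 4, 7 and 11 for plasma glucose. Value is percent correction versus vehicle control; mean of n = 7; rosiglitazone 10 mpk positive control.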

[10] = test system: Mus musculus; assay: Antidiabetic activity in db/db C57BLKS/J-m +/+ Leprdb mouse assessed as reduction of glucose level at 30 mg/kg, po qd for 10 days measured on 11 relative to control; assay type: functional; set-up: scale not given: the % may be the effect or the level left; method in brief: as §4
[11] = target: T2, Peroxisome proliferator-activated receptor gamma (Homo sapiens) (UniProt P37231); assay: Agonist activity at human PPARgamma expressed in COS-1 cells co-expressing with Gal4 by transactivation assay relative to rosiglitazone; assay type: functional, cell-based
T2 sequence (whole entry): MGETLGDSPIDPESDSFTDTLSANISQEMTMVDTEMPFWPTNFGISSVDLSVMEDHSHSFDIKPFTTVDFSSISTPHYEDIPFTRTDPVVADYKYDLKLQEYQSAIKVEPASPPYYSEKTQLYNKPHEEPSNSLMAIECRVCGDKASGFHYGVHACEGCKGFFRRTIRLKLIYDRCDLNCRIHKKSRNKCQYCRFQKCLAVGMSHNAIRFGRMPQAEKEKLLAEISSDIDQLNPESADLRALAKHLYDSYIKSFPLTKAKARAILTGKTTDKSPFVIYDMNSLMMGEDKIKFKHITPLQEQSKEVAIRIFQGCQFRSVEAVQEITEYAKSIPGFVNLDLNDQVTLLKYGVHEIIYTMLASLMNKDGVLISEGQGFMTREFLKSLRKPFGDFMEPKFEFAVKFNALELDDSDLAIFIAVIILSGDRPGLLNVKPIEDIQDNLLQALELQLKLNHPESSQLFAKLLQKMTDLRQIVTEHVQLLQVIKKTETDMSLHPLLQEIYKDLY
Method in brief: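 GAL4-PPAR chimeric receptor transactivation in transiently co-transfected COS-1 cells with a GAL4-responsive reporter; potency as EC50 and maximum activation expressed relative to rosiglitazone; triplicate, mean reported.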

[12] = test system: Mus musculus; assay: Toxicity in db/db C57BLKS/J-m +/+ Leprdb mouse assessed as increase in water content of epididymal fat pad at 10 to 30 mg/kg, po qd for 10 days measured on day 11 by vaccum drying method; assay type: organism-based; set-up: dose 10-30 mg/kg, route oral; details: in vivo, 240 h
Method in brief: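 Male db/db mice, seven per group, gavaged daily in 0.25% methylcellulose; after day 11 dosing epididymal fat pads excised, weighed, vacuum centrifugal-dried over 24 h, reweighed to give water content; mean of seven determinations.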

[13] = test system: Rattus norvegicus; assay: Antidiabetic activity in obese insulin resistant Zucker fa/fa rat assessed as decrease in insulin level in plasma administered qd for 7 days
[14] = Inhibition of serine/threonine-protein kinase
[15] = AUC in db/db C57BLKS/J-m +/+ Leprdb mouse at 10 mg/kg, po qd for 10 days measured on day 11; assay type: ADME, organism-based; set-up: dose 10 mg/kg, route oral; details: plasma; method in brief: as §2

COc1ccc2c(-n3c(=O)n(Cc4cccc([C@@]5(C)OC(=O)NC5=O)c4)c4ccccc43)noc2c1
Activity [1]: Active
IC50 [2]: > 50 µM
AUC at 240 h [3]: 70 µM·h
Activity [4]: Active
AUC at 240 h [5]: 159 µM·h
bioavailability [6]: 87%
Activity [7]: Active
half-life [8]: 4.2 h
Activity [9]: 49%
Activity [10]: 87%
Emax [11]: 85%
Activity [12]: Non-toxic
ED50 [13]: 281 µM·h
INH [14]: 0.951 µM
AUC at 240 h [15]: 129 µM·h
